In ChEMBL document CHEMBL1147572, “Synthesis, SAR, and antitumor properties of diamino-C,N-diarylpyrimidine positional isomers: inhibitors of lysophosphatidic acid acyltransferase-beta” (Bioorg Med Chem Lett, 2004):

Key:
K562 = assay: In vitro inhibitory activity against K-562 cell line proliferation; format: functional, cell-based; settings: Homo sapiens
In short: (§1)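 Cell proliferation measured with a CyQuant fluorescent DNA-dye kit, following the method of an earlier report.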

DU-145 = assay: In vitro inhibitory activity against DU 145 cell line proliferation; format: functional, cell-based; settings: Homo sapiens; in short: as §1
[1] = biological target: T1, 1-acyl-sn-glycerol-3-phosphate acyltransferase beta (Homo sapiens, UniProt O15120); assay: Inhibitory activity against Lysophosphatidic acid acyltransferase-beta expressed in Sf9 insect cell membranes
T1 sequence (O15120 whole entry): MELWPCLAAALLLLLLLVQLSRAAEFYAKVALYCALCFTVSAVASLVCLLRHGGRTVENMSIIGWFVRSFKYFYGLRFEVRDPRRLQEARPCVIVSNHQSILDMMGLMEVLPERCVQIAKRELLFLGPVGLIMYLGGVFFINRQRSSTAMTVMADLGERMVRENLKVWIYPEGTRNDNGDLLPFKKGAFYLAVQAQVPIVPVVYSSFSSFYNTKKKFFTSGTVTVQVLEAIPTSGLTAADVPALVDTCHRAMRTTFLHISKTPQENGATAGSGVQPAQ
In short: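 LPAAT-β overexpressed in Sf9 insect cell membranes. Enzyme activity read colorimetrically with DTNB (5,5'-dithiobis(2-nitrobenzoic acid)).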

[2] = biological target: T2, 1-acyl-sn-glycerol-3-phosphate acyltransferase alpha (Homo sapiens) (UniProt Q99943); assay: Inhibitory activity against lysophosphatidic acid acyltransferase-alpha at 40 uM concentration
T2 sequence (whole entry): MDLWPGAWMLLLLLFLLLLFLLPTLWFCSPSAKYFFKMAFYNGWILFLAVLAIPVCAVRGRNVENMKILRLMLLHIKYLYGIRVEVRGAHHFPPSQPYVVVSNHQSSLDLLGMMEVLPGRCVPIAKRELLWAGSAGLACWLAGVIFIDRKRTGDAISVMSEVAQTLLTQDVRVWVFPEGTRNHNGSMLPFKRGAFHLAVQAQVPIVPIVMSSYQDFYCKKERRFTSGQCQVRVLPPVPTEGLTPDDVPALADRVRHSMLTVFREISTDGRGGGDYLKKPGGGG
In short: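 LPAAT-α overexpressed in Sf9 insect cell membranes in the same way. Activity read colorimetrically with DTNB. Inhibition recorded at 40 μM.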

[3] = system: Lewis lung carcinoma cell line; assay: In vitro inhibitory activity against murine Lewis lung tumor LL2 cell line; format: functional, cell-based; settings: Mus musculus
Mus musculus = assay: Tumor growth delay against Lewis lung tumor LL2 cell line at 100 mg/kg q1d*4 intravenously in mice; settings: route intravenous

SMILES	IC50 (K562) [nM]	IC50 (DU-145) [nM]	IC50 [1] [nM]	inhibition [2] [%]	IC50 [3] [nM]	TGD (Mus musculus) [days]
CCOc1ccc(Cl)cc1-c1cc(Nc2ccc(CCCO)cc2)nc(N)n1	> 1000	> 1000				
CCOc1ccc(Br)cc1-c1cc(Nc2ccc(C(=O)NO)cc2)nc(N)n1	700	> 1000				
Nc1nc(Nc2ccc(Cl)cc2)cc(-c2cc(Br)ccc2O)n1	> 1000	> 1000				
COc1ccc(Cl)cc1-c1cc(N)nc(Nc2ccc(Br)cc2)n1	3000	> 10000	2300			
COc1ccc(Cl)cc1-c1nc(N)cc(Nc2ccc(Cl)cc2)n1	750	5000	7000			
CCOc1ccc(Cl)cc1-c1cc(Nc2cccc([N+](=O)[O-])c2)nc(N)n1	450	> 1000	640			
COc1ccc(Cl)cc1-c1cc(Nc2ccc(Cl)cc2)nc(N)n1	150	500				
CCOc1ccc(Br)cc1-c1cc(Nc2ccc(C(=O)O)cc2)nc(N)n1			2700			
COc1ccc(Cl)cc1-c1nc(N)cc(Nc2ccc(Br)cc2)n1	150	800				
CCOc1ccc(Br)cc1-c1cc(Nc2ccc(/C(C)=N\OC)cc2)nc(N)n1	> 1000	> 1000	970			
CCOc1ccc(Br)cc1-c1cc(Nc2ccc(C(=N)N)cc2)nc(N)n1			> 5000			
COc1ccc(Cl)cc1-c1cc(Nc2ccc3c[nH]nc3c2)nc(N)n1	250	1000				
CCOc1ccc(Br)cc1-c1cc(Nc2ccc(C(N)=O)cc2)nc(N)n1			750			
CCOc1ccc(Cl)cc1-c1cc(Nc2ccc([N+](=O)[O-])cc2)nc(N)n1	180	350				
Cc1ccc(Cl)cc1-c1cc(Nc2cccc(Br)c2)nc(N)n1	200	400	610			
CCOc1ccc(Br)cc1-c1cc(Nc2ccc(B(O)O)cc2)nc(N)n1	200	500	91			
CCOc1ccc(Br)cc1-c1cc(Nc2ccccc2)nc(N)n1	260	> 1000	120			
CCOc1ccc(Br)cc1-c1cc(Nc2cccc(C#N)c2)nc(N)n1	350	> 1000	720			
COc1ccc(Cl)cc1-c1cc(N)nc(Nc2ccc3c[nH]nc3c2)n1	> 10000	> 10000				
CCOc1ccc(Cl)cc1-c1cc(Nc2ccc(CC(=O)O)cc2)nc(N)n1	> 1000	> 1000	580			
Cc1ccc(O)cc1-c1cc(Nc2ccc(Cl)cc2)nc(N)n1			8300			
CCOc1ccc(Br)cc1-c1cc(Nc2ccc(CC(=O)O)cc2)nc(N)n1	> 1000	> 1000	210			
Cc1ccc(F)cc1-c1cc(Nc2ccc(Cl)cc2)nc(N)n1	250	> 1000	150			
COc1ccc(Cl)cc1-c1cc(N)nc(Nc2ccc(Cl)cc2)n1	3000	> 10000	7000			
COc1ccc(Cl)cc1-c1nc(N)cc(Nc2ccc3c[nH]nc3c2)n1	5500	> 10000				
COc1ccc(Cl)cc1-c1cc(Nc2ccc(Br)cc2)nc(N)n1	150	250	28			
Nc1nc(Nc2ccc(Cl)cc2)cc(-c2cc(Cl)ccc2O)n1			10000			
CCOc1ccc(Br)cc1-c1cc(Nc2ccc(CC(=O)NO)cc2)nc(N)n1	> 1000	> 1000	400			

Continued, in another order:

IC50 (K562) [nM]	IC50 (DU-145) [nM]	IC50 [1] [nM]	inhibition [2] [%]	IC50 [3] [nM]	SMILES	TGD (Mus musculus) [days]
50	90				CCOc1ccc(Br)cc1-c1cc(Nc2ccc(C(C)=O)cc2)nc(N)n1	
70	400	17			CCOc1ccc(Br)cc1-c1cc(Nc2ccc(C#N)cc2)nc(N)n1	
60	120	22			Cc1ccc(Cl)cc1-c1cc(Nc2ccc(Cl)cc2)nc(N)n1	
< 100	200				CCOc1ccc(Cl)cc1-c1cc(Nc2ccc3c[nH]nc3c2)nc(N)n1	
< 12	40				CCOc1ccc(Cl)cc1-c1cc(Nc2ccc(CO)cc2)nc(N)n1	
70	100				Cc1ccc(Br)cc1-c1cc(Nc2ccc(Cl)cc2)nc(N)n1	
< 50	< 50	84			CCOc1ccc(Br)cc1-c1cc(Nc2ccc(/C(C)=N\O)cc2)nc(N)n1	
< 100	190				Nc1nc(Nc2ccc(Cl)cc2)cc(-c2cc(Cl)ccc2Cl)n1	
50	80	16	50		CCOc1ccc(Br)cc1-c1cc(Nc2ccc(Cl)cc2)nc(N)n1	
140	230	140		160	Cc1ccc(Cl)cc1-c1cc(Nc2ccc(C(F)(F)F)cc2)nc(N)n1	6
70	110				Cc1ccc(Br)cc1-c1cc(Nc2ccc(Br)cc2)nc(N)n1	
60	130				Cc1ccc(Cl)cc1-c1cc(Nc2ccc(Br)cc2)nc(N)n1	
< 50	70				CCOc1ccc(Cl)cc1-c1cc(Nc2ccc(CCO)cc2)nc(N)n1	
< 12	70				CCOc1ccc(Cl)cc1-c1cc(Nc2ccc(Cl)cc2)nc(N)n1	
